Data from ChEMBL document CHEMBL1122273, “5-sulfamoylorthanilic acids, a sulfonamide series with salidiuretic activity” (J Med Chem, 1983).

Legend:
Canis familiaris [1] = assay: sodium excretion collected at 1-6 hr time after oral administration in dog (four animals per dose) dosed at 3.12 mg/kg.; format: functional, Canis lupus familiaris
Outline: (§1)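 Trained male beagles, four per dose, fasted 24 h with tap water ad libitum. After bladder emptying, given 20 mL/kg tap water by stomach tube, then 4 mL/kg at each hourly catheterization; 2 h control collection, then oral dosing. Urine volume and Na⁺ (flame photometry) reported for 1–6, 7–24 and 1–24 h post-dose periods.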

Canis familiaris [2] = assay: Diuretic activity in the dog (2 animals/dose) at (dose 0.025 mg/Kg), when administered perorally; format: functional, Canis lupus familiaris, Urine
Outline: (§2)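 Trained male beagles, fasted 24 h with tap water ad libitum. Bladder emptied by catheter, then 20 mL/kg tap water by stomach tube, with 4 mL/kg water at each hourly catheterization up to 8 h. The first 2 h of urine served as control. Oral dosing came after the second catheterization, and 1–6 h urine was pooled. Na⁺ and K⁺ were measured by flame photometry, Cl⁻ argentometrically, in mequiv/kg.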

[3] = It is the ratio, measured as saluretic activity in the dog as concentration of Na+ in urinary excretion (dose 1.56 mg/Kg, po) to that of K; format: functional, Urine; outline: as §2
Canis familiaris [4] = assay: Saluretic activity in the dog measured as concentration of Na+ in urinary excretion (2 animals/dose) at (dose 0.4 mg/Kg, perorally); format: functional, Canis lupus familiaris, Urine
Outline: (§3)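 Male beagles trained to rest on a table and to accept stomach tube and catheter. Food withdrawn 24 h before, tap water ad libitum. Bladder emptied by catheter, then 20 mL/kg tap water by stomach tube. Catheterized hourly up to 8 h with 4 mL/kg water orally each time; first 2 h urine served as control. Oral dosing after second catheterization. Pooled 1–6 h urine; Na⁺/K⁺ by flame photometry, Cl⁻ argentometrically.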

Canis familiaris [5] = assay: Saluretic activity in the dog measured as concentration of Na+ in urinary excretion (2 animals/dose) at (dose 0.025 mg/Kg, perorally); format: functional, Canis lupus familiaris, Urine; outline: as §3
Canis familiaris [6] = assay: sodium excretion collected at 1-24 hr time after oral administration in dog (four animals per dose) dosed at 0.05 mg/kg.; format: functional, Canis lupus familiaris; outline: as §1
Canis familiaris [7] = assay: sodium excretion collected at 7-24h time after oral administration in dog (four animals per dose) dosed at 0.05 mg/kg.; format: functional, Canis lupus familiaris
Outline: (§4)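 Trained male beagles, four per dose, fasted 24 h with tap water ad libitum. The bladder was emptied by catheter, then 20 mL/kg tap water was given by stomach tube. Dogs were catheterized hourly with 4 mL/kg water orally each time, and the first 2 h served as control. Compound was given orally after the second catheterization. Urine volume and flame-photometric Na⁺ were measured over 1-6, 7-24 and 1-24 h.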

Canis familiaris [8] = assay: Saluretic activity in the dog measured as concentration of Cl - in urinary excretion (2 animals/dose) at (dose 0.025 mg/Kg, perorally); format: functional, Canis lupus familiaris, Urine
Outline: (§5)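 Male beagles trained to the procedures, food withdrawn 24 h before, tap water ad libitum. Bladder emptied by catheter, then 20 mL/kg tap water by stomach tube, plus 4 mL/kg orally at each hourly catheterization up to 8 h. The first 2 h of urine served as control. Compound given orally after the second catheterization. Urine from 1–6 h post-dose pooled; Na⁺ and K⁺ by flame photometry, Cl⁻ argentometrically, in mequiv/kg.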

Canis familiaris [9] = assay: Saluretic activity in the dog measured as concentration of K+ in urinary excretion (2 animals/dose) at (dose 0.025 mg/Kg, perorally); format: functional, Canis lupus familiaris, Urine; outline: as §5
Canis familiaris [10] = assay: urinary excretion collected at 1-6 hr time after oral administration in dog (four animals per dose) dosed at 0.05 mg/kg.; format: functional, Canis lupus familiaris, Urine; outline: as §4
Canis familiaris [11] = assay: sodium excretion collected at 1-6 h time after oral administration in dog (four animals per dose) dosed at 0.05 mg/kg.; format: functional, Canis lupus familiaris; outline: as §1
Canis familiaris [12] = assay: Urinary excretion collected at 1-6 hr time after oral administration in dog (four animals per dose) dosed at 0.39 mg/kg.; format: functional, Canis lupus familiaris, Urine; outline: as §1
Canis familiaris [13] = assay: sodium excretion collected at 7-24 hr time after oral administration in dog (four animals per dose) dosed at 0.39 mg/kg.; format: functional, Canis lupus familiaris
Outline: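 Trained male beagles, food withdrawn 24 h beforehand with tap water ad libitum. Bladder emptied by catheter, then 20 mL/kg tap water by stomach tube. Catheterized hourly (up to 8 h) with 4 mL/kg water orally each time. First 2 h of urine served as control. Compound given orally after second catheterization. Na⁺ measured flame-photometrically, in mequiv/kg.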

Canis familiaris [14] = assay: urinary excretion collected at 7-24 hr time after oral administration in dog (four animals per dose) dosed at 0.05 mg/kg.; format: functional, Canis lupus familiaris, Urine
[15] = It is the ratio, measured as saluretic activity in the dog as concentration of Cl- in urinary excretion (dose 1.56 mg/Kg, po) to that of (Na+)+(K+); format: functional, Urine; outline: as §2
Canis familiaris [16] = assay: Saluretic activity in the dog measured as concentration of Na+ in urinary excretion (2 animals/dose) at a dose of 0.1 mg/Kg, perorally; format: functional, Canis lupus familiaris, Urine; outline: as §3
Canis familiaris [17] = assay: Saluretic activity in the dog measured as concentration of Cl - in urinary excretion (2 animals/dose) at (dose 12.5 mg/Kg, perorally); format: functional, Canis lupus familiaris, Urine; outline: as §5
Canis familiaris [18] = assay: Urinary excretion collected at 7-24 hr time after oral administration in dog (four animals per dose) at dose 1.56 mg/kg.; format: functional, Canis lupus familiaris, Urine; outline: as §1
Canis familiaris [19] = assay: sodium excretion collected at 1-6 hr time after oral administration in dog (four animals per dose) at dose 1.56 mg/kg.; format: functional, Canis lupus familiaris; outline: as §1
Canis familiaris [20] = assay: sodium excretion collected at 1-6 hr time after oral administration in dog (four animals per dose) at dose 6.25 mg/kg.; format: functional, Canis lupus familiaris; outline: as §1
[21] = It is the ratio, measured as saluretic activity in the dog as concentration of Na+ in urinary excretion (dose 12.5 mg/kg, p.o.) to that of K; format: functional, Urine; settings: route oral; outline: as §2
Canis familiaris [22] = assay: Saluretic activity in the dog measured as concentration of K+ in urinary excretion (2 animals/dose) at (dose 12.5 mg/Kg, perorally); format: functional, Canis lupus familiaris, Urine; outline: as §3
Canis familiaris [23] = assay: Urinary excretion collected at 1-6 hr time after oral administration in dog (four animals per dose) at dose 0.39 mg/kg.; format: functional, Canis lupus familiaris, Urine; outline: as §1
Canis familiaris [24] = assay: Urinary excretion collected at 1-6 hr time after oral administration in dog (four animals per dose) at dose 1.56 mg/kg.; format: functional, Canis lupus familiaris, Urine; outline: as §1
Canis familiaris [25] = assay: Urinary excretion collected at 1-24 hr time after oral administration in dog (four animals per dose) at dose 0.39 mg/kg.; format: functional, Canis lupus familiaris, Urine; outline: as §1
Canis familiaris [26] = assay: sodium excretion collected at 1-24 hr time after oral administration in dog (four animals per dose) at dose 1.56 mg/kg.; format: functional, Canis lupus familiaris; outline: as §1
[27] = It is the ratio, measured as saluretic activity in the dog as concentration of Cl- in urinary excretion (dose 1.56 mg/Kg, perorally) to that of (Na+)+K+); format: functional, Urine; outline: as §2
Canis familiaris [28] = assay: Urinary excretion collected at 7-24 hr time after oral administration in dog (four animals per dose) at dose 0.39 mg/kg.; format: functional, Canis lupus familiaris, Urine; outline: as §1
Rattus norvegicus [29] = organism: Rattus norvegicus; assay: Effect on (GFR) glomerular filtration rate in rats in comparison to furosemide activity
[30] = It is the ratio, measured as saluretic activity in the dog as concentration of Na+ in urinary excretion (dose 1.56 mg/Kg, perorally) to that of K; format: functional, Urine; outline: as §2
Rattus norvegicus [31] = organism: Rattus norvegicus; assay: Effect on Urine flow in rats in comparison to furosemide activity

CN(c1ccccc1)c1cc(NCc2ccco2)c(S(=O)(=O)[O-])cc1S(N)(=O)=O.[Na+]
Na+ excretion (Canis familiaris [1]): 4.39 mequiv kg-1 | Diuretic activity (Canis familiaris [2]): 33.3 ml kg-1 6hr-1 | Ratio [3]: 4.9 | Saluretic activity (Canis familiaris [4]): 5.26 m equiv 6hr-1 kg-1 | Saluretic activity (Canis familiaris [5]): 0.45 m equiv 6hr-1 kg-1 | Na+ excretion (Canis familiaris [6]): 1.51 mequiv kg-1 | Na+ excretion (Canis familiaris [7]): 0.22 mequiv kg-1 | Saldiuretic activity (Canis familiaris [8]): 0.75 mequiv kg-1 6hr-1 | Saluretic activity (Canis familiaris [9]): 0.2 m equiv 6hr-1 kg-1 | Urinary excretion (Canis familiaris [10]): 40.5 mL/kg | Na+ excretion (Canis familiaris [11]): 1.29 mequiv kg-1 | Urinary excretion (Canis familiaris [12]): 75.3 mL/kg | Na+ excretion (Canis familiaris [13]): 0.55 mequiv kg-1 | Urinary excretion (Canis familiaris [14]): 10.1 mL/kg | Ratio [15]: 1

NS(=O)(=O)c1cc(S(=O)(=O)[O-])c(NCc2ccco2)cc1Oc1ccccc1.[Na+]
Saluretic activity (Canis familiaris [16]): 0.18 m equiv 5hr-1 kg-1 | Saldiuretic activity (Canis familiaris [17]): 7.13 m equiv 6hr-1 kg-1 | Urinary excretion (Canis familiaris [18]): 12.3 mL/kg | Na+ excretion (Canis familiaris [19]): 4.97 mequiv kg-1 | Na+ excretion (Canis familiaris [20]): 6.52 mequiv kg-1 | Ratio [21]: 5.5 | Saldiuretic activity (Canis familiaris [22]): 1.17 m equiv 6hr-1 kg-1 | Urinary excretion (Canis familiaris [23]): 41.6 mL/kg | Urinary excretion (Canis familiaris [24]): 61.1 mL/kg | Urinary excretion (Canis familiaris [25]): 50.9 mL/kg | Na+ excretion (Canis familiaris [26]): 5.4 mequiv kg-1 | Ratio [27]: 0.95 | Urinary excretion (Canis familiaris [28]): 9.3 mL/kg | GFR (Rattus norvegicus [29]): 6.89 mL/min/kg | Ratio [30]: 4.9 | Volume (Rattus norvegicus [31]): 0.909 mL/min/kg
